How the values were obtained:
white blood cells (WBCs) = assay: Mobilization of white blood cells to peripheral blood; assay type: in vivo, mice; details: 50 µg per mouse s.c., 2 h; in words
Summary of the method: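 Normal mice received 50 µg test peptide s.c. in 200 µL; untreated mice were controls. Heart blood was taken under anaesthesia at 30 min, 1 h and 2 h. 100 µL blood was RBC-lysed, blocked 10 min on ice with 2% rat and 2% mouse serum, and stained for CD45.2, CD3, B220, CD11b, Gr-1 and F4/80. Cells were counted by flow cytometry with counting beads, WBCs gated as CD45.2⁺. Groups had ≥3 mice; two experiments.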

progenitor cells = assay: Mouse progenitor colony assay; assay type: in vivo, mice; details: 50 µg, post injection; in words
Summary of the method: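 Mice were injected s.c. with 50 µg peptide; untreated mice were controls. 150 µL blood per mouse was plated in 3 mL MethoCult GF. Colonies were counted by inverted microscope 14 days after plating. Each group had ≥3 mice, assayed in duplicate per mouse.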

CXCR4 = CXCR4 (Homo sapiens, UniProt P61073); details: read-out: IC50 (binding to CXCR4); reported for T140; ref [26]; cited from earlier work
stem cells = details: mice; ref [12]; cited from earlier work
[1] = system: Jurkat cells (CXCL12-induced migration); details: Jurkat T-cells; ref [30]; cited from earlier work

CXCR4, sequence (P61073 whole entry): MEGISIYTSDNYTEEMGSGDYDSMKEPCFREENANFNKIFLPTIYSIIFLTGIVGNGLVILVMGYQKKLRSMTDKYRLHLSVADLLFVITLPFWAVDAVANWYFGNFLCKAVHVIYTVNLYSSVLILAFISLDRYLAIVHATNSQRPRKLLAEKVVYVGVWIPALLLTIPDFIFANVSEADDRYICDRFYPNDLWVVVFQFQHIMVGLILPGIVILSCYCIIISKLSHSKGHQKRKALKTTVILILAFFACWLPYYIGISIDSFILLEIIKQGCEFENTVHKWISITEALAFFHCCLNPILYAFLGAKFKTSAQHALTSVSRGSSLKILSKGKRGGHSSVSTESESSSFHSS

Substance	time course of WBC numbers in the blood (white blood cells (WBCs))	time course of progenitors in the blood (progenitor cells)	IC50 (CXCR4)	in vivo mobilization of stem cells from the bone marrow (stem cells)	lowest concentration that induces maximal migration [1]
4-F-benzoyl-TN14003 [T140]	remained relatively stable after 2 h	increased steadily and remained substantially elevated between 2 and 4 h post injection	2.5 nM	induces in vivo mobilization of stem cells from the bone marrow, which is additive in effect with G-CSF treatment	
CXCL12: natural human ligand of CXCR4, chemokine CXCL12/SDF-1					100 ng/mL
